The full list was thinned out, with hits kept by preference.
CHOP inh = inhibitors of CHOP promoter induction, primary screen, cell-based, unfolded protein response, luciferase reporter | CHO-K1 CHOP-promoter luciferase, tunicamycin-induced, 15-18 h | inhibition, % at 10 µM | 3.8% of 220,000 active;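 active = compounds that reduced the stress-induced luciferase reporter signal by more than about 70% of percent inhibition, limit read from the data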
XBP1 UPR activ = activators of adaptive XBP1 UPR arm, primary screen, cell-based, CHO-XBP1 luciferase reporter, luminescence, uHTS | IRE1-XBP1 UPR activation; percent of tunicamycin response, DMSO as zero | activation, % at 20 µM | 0.33% of 330,000 active;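 active = versus positive control, 20 µM dose yields 30% or more activation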
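assay system = CHO-XBP1 luciferase reporter cells | amount = 1000 cells/well | buffer or medium = F12 plus 10% FBS | compound dosing = single point, 20 µM final compound, 1% DMSO | incubation = 16-18 h cell attachment at 37 °C, then 6 h compound exposure | detection = Steady-Glo luminescence read | controls = tunicamycin 10 µg/mL and vehicle-only wells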
PvdQ inh = P. aeruginosa PvdQ acylase inhibitors, primary screen, biochemical, fluorescence, plate reader and imaging, single point. inhibition, % at 10 µM. 0.063% of 340,000 active. purified PvdQ acylase. PvdQ acylase [Pseudomonas aeruginosa LESB58]; in the data active = inhibition above about 30%, passing the limit was not always enough
UPR CHOP act = activators of apoptotic CHOP UPR arm, primary screen, cell-based, CHO-CHOP luciferase reporter, luminescence, uHTS; UPR activation; percent of tunicamycin response over DMSO baseline; 0.34% of 330,000 active; AID 449763, 2010; activation, % at 10 µM;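 active = at 10 µM dose, activation of 40% or more, normalized to positive control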
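Assay system: CHO-CHOP cells, stable luciferase reporter of PERK-eIF2a-CHOP signalling / Buffer or medium: F12 plus 10% serum / Compound dosing: one dose, 10 µM in 0.5% DMSO / Times: 6 h compound treatment, 37 °C / Technique: luciferase luminescence / Read-out: % reporter activation, DMSO baseline versus tunicamycin full activation / Benchmarks: tunicamycin and DMSO controls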
Numbers stand for hits; n = inactive; x = not tested or not shown.

SMILES | CHOP inh | XBP1 UPR activ | PvdQ inh | UPR CHOP act
Cc1cccc(NC(=O)c2ccc3c(c2)OCCO3)n1 | x | n | 37.3 | n
N#C/C(=C(/O)COC(=O)COc1cccc(Br)c1)c1nc2ccccc2[nH]1 | 75 | n | n | n
Cc1nc(Nc2nc(CSc3ccc(Cl)cc3)cc(=O)[nH]2)nc2ccccc12 | n | n | n | n
Cc1ccc(C2=NOC(=O)/C2=C\C=C\c2ccccc2)cc1 | 90 | x | n | x
O=[N+]([O-])c1cccc(NC(=S)N2CCc3ccccc32)c1 | x | n | n | n
Cc1cnc(C(=O)OCC(=O)NCc2ccc3c(c2)OCO3)cn1 | n | n | n | n
Oc1ccc(Cl)cc1CNCc1ccc(C(F)(F)F)cc1 | x | n | n | n
Cc1cc(C(=O)NCC(=O)OC(C(=O)Nc2cc(C(F)(F)F)ccc2Cl)c2ccccc2)ccc1[N+](=O)[O-] (stereo not given) | 81.7 | n | n | n
CCOC(=O)c1c(C)[nH]c(N=Nc2cccc(OC)c2)c1C | n | n | n | n
COCCn1c(=NC(=O)c2sc3ccccc3c2Cl)sc2cc(S(N)(=O)=O)ccc21 | 75 | n | n | n
CC(C)C(=O)NC(c1ccc(Cl)cc1Cl)c1ccc2cccnc2c1O (stereo not given) | x | n | n | n
CC(C)(C)c1ccc(/C=N/OCC(=O)NCc2ccccc2)cc1 | n | n | n | n
c1coc(C2=NCCc3ccccc32)c1 | x | n | n | n
Cc1ccc2[nH]c(=O)c(N3CCOCC3)c(-c3ccccc3)c2c1 | 76.3 | n | n | n
COc1ccc(CCC(C)Nc2ccccc2F)cc1 (stereo not given) | n | n | n | n
Cc1ccc(N(C(=O)Cc2c[nH]c3ccccc23)C(C(=O)NC2CCCCC2)c2ccco2)cc1 (stereo not given) | 87.9 | n | n | n
Cc1ccc(Cn2c(NCCc3ccccc3)nc3c2c(=O)n(C)c(=O)n3C)cc1 | 79 | n | n | n
CC1CC(C)CN(S(=O)(=O)c2ccc(C(=O)Nc3sccc3C(N)=O)cc2)C1 (stereo not given) | 87.3 | n | n | n
COc1cc(NC(=O)CCCOc2ccc(Cl)cc2Cl)c(C(=O)O)cc1OC | n | n | n | n
Cc1ccnc2c(N3C(=O)C4C5C=CC(C5)C4(C)C3=O)cccc12 (stereo not given) | n | n | n | n
COc1ccc(-c2csc(NC(=O)C3CCN(c4ncnc5sc(C)c(C)c45)CC3)n2)cc1OC | x | n | n | n
CC1(C)CC(=O)C2=C(C1)OC(N)=C(C#N)C21C(=O)N2CCCc3cccc1c32 (stereo not given) | n | n | n | n
CC(/C=C1\SC(=O)N(CC(=O)Nc2cccc(O)c2)C1=O)=C\c1ccccc1 | 95 | n | n | n
Cc1cnc(NC(=O)c2ccc(-c3nc4ccccc4s3)o2)s1 | 74 | n | n | n
CC(C)=CC(=O)N1CC[C@@H](N2CCN(c3ccccc3F)CC2)[C@H](O)C1 | x | n | n | n
SMILES | CHOP inh | XBP1 UPR activ | PvdQ inh | UPR CHOP act
Cc1cc(/C=C2\SC(=Nc3ccc(F)cc3)NC2=O)c(C)n1-c1ccc(S(N)(=O)=O)cc1 | 77 | n | n | n
O=C(NCC1CCCCC1)c1cc(Br)ccc1Cl | x | n | 34 | n
N#CCCn1cc(C(=O)Nc2ccc([N+](=O)[O-])cc2)c(-c2cc3ccccc3o2)n1 | n | n | n | n
CCn1c(C)nc2cc(C(=O)OC(C(F)(F)C(F)F)C(F)(F)C(F)F)ccc21 | 74.4 | n | n | n
CN(C(=O)CCn1c(=S)oc2ccccc21)c1ccc(F)cc1 | n | n | 36 | n
CCOc1ccc(C(=O)Nc2cccc(C)n2)cc1 | n | n | 51.2 | n
CCCCCc1cc(=O)oc2c(C(CCN3CCCCC3)c3ccc(OC)cc3)c(OC)cc(OC)c12 (stereo not given) | 72 | n | n | n
CC(C)CC(=O)NC(=S)NNC(=O)c1ccc(NC(=O)C2CCCCC2)cc1 | 72 | n | n | n
Cc1ccc2nc(C)cc(Nc3ccc([N+](=O)[O-])cc3)c2c1 | 103.5 | x | n | x
CSCCC(NS(=O)(=O)c1ccc(Cl)c(Cl)c1)C(=O)O (stereo not given) | n | n | n | n
CN(Cc1ccc(Cl)cc1)C(=O)COC(=O)c1ccc(-c2ccc(O)cc2)cc1 | x | n | n | n
COc1ccc(-n2c(Cc3cccn3C)nnc2SCC(=O)Nc2ccc(Cl)cc2)cc1 | 70.8 | n | n | n
C/C(=N\NC(=O)COc1ccccc1-c1ccccc1)c1cccnc1 | n | n | n | n
CNC(=O)/C(C#N)=C/c1c(N2CCN(c3ccc(OC)cc3)CC2)nc2c(C)cccn2c1=O | x | n | n | n
CCOC(=O)/C=C1/SCC(=O)N1CC(=O)Nc1ccc2c(c1)CCC2 | x | x | n | x
COc1ccc(NC2=NC(=S)N(c3ccccc3C)C23CCCCC3)cc1 | n | n | n | n
CC(=O)C(C(C)=O)C(c1ccccc1)c1nc2ccccc2[nH]c1=O (stereo not given) | x | n | n | n
COc1ccc(CCNC(=O)CO/N=C/c2cc3c(cc2Br)OCO3)cc1OC | n | n | n | n
Cn1c(=O)c2[nH]c(C=Cc3ccc4c(c3)OCO4)nc2n(C)c1=O | x | x | n | x
CCn1c(=O)cc(OCC(=O)N2CCc3ccccc32)c2ccccc21 | 85.3 | x | n | x
O=C1CC(SC(=Nc2ccccc2)Nc2ccccc2)C(=O)N1c1ccc(Cl)c(Cl)c1 (stereo not given) | 90.1 | n | n | n
CCN(CC)S(=O)(=O)c1ccc(Oc2ccc(S(=O)(=O)N(CC)CC)cc2)cc1 | 72.3 | n | n | n
CC1(C)SC(=S)N(NC(=O)Nc2cccc3ccccc23)C1N(O)C(=O)Nc1ccccc1 (stereo not given) | 100 | n | n | n
Cc1ccc(-c2csc3ncn(CC(=O)NCC(c4ccco4)N4CCCC4)c(=O)c23)cc1 (stereo not given) | x | n | n | n
Cc1cc(C)c(C)c(OCCCOc2cccc3cccnc23)c1 | 81.3 | n | n | n
C=CCn1c(O)c(N=NC(=S)Nc2ccccc2F)c2ccccc21 | n | n | n | n
CCOC(=O)c1ccccc1NC(=O)c1cncc(Br)c1 | 72.9 | x | n | x
Cn1c(-c2cnn(-c3ccccc3)c2-n2cccc2)n[nH]c1=S | n | n | n | n
